Screening data as filed in PubChem.
Most compounds without a hit are left out; they make up all but 1.9% or so of the library.
NTR1 agonist = activates human neurotensin receptor 1; 330,000 compounds, 0.17% hits; activation, % at 20 µM; P30989; NTR1-U2OS beta-arrestin-GFP spot imaging, agonist mode;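 active = activation at or above 40% of the spot to cytoplasm intensity ratio, with at least 20 cells analyzed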;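 also: 0% = DMSO without peptide and 100% = 100 nM NTR1 peptide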
TLR4 MyD88 comp = TLR4-MyD88 interaction inhibition in cells; HeLa CL3-4 TLR4/MyD88 BLA complementation, FRET ratio; O00206+Q99836; AID 861; 200,000 compounds, 0.18% hits; inhibition, % at 8.4 µM; in the data active = inhibition above about 25%;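 also: 0% = vehicle and 100% = reference inhibitor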
NOD2 RIPK2 PPI = inhibitors of human NOD2-RIPK2 interaction | O43353 | AID 624267 | CHO BLA complementation NOD2-RIPK2, CCF4 ratio | 360,000 compounds, 0.38% hits | inhibition, % at 4.98 µM; in the data active = inhibition above about 21%;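 also: 0% = vehicle only and 100% = reference blocker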
MC4R ag barr = human MC4R agonism via beta-arrestin; P32245; U2OS MC4R beta-arrestin complementation, luminescence; percent of melanotan II response, DMSO zero; activation, % at 8.9 µM; 360,000 compounds, 0.98% hits;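 active = activation above a per-plate cutoff, the mean activation of sample wells on that plate plus 3 SD, cut at about 8% in these data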
MC4R antagonist = blocks human MC4R cAMP signaling | P32245 | MC4R-expressing cells, MTII-stimulated cAMP, LANCE TR-FRET | inhibition, % at 6.5 µM | 360,000 compounds, 0.48% hits | AID 540295;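 active = inhibition above its plate's cutoff, the mean of tested wells on that plate plus 3 SD, cut at about 29% in these data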;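 also: 0% = Melanotan II alone and 100% = Melanotan II plus saturating MCL0020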
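System: U2OS-MC4R stable cell line; Technique: Eu-cAMP/anti-cAMP TR-FRET, emission 671 nm; Repeats: single well per compound; Also added: Melanotan II; Dosing: one concentration, 6.5 µM nominal; Schedule: 30-min compound, 1-h challenge, 1-h detection, room temperature.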
TLR9-MyD88 block = inhibitors of human TLR9-MyD88 binding. Q9NR96+Q99836. inhibition, % at 4.98 µM. CHO BLA complementation TLR9-MyD88, CCF4 FRET ratio. 340,000 compounds, 0.21% hits;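 active = inhibition above the mean over all tested compounds plus 3 SD, cut at about 21% in these data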;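 also: 0% = DMSO only wells and 100% = clavulanate BLA inhibitor control wells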
Target sequence (Q99836 whole entry, looked up): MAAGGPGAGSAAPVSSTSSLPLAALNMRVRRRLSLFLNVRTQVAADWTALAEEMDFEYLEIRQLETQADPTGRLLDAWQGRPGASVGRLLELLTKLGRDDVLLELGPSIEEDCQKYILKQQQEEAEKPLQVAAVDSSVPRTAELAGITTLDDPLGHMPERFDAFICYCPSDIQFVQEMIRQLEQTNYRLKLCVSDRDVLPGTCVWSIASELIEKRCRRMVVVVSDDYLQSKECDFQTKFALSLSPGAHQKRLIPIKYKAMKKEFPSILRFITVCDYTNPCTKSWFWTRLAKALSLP
Target sequence (Q9NR96 whole entry, looked up): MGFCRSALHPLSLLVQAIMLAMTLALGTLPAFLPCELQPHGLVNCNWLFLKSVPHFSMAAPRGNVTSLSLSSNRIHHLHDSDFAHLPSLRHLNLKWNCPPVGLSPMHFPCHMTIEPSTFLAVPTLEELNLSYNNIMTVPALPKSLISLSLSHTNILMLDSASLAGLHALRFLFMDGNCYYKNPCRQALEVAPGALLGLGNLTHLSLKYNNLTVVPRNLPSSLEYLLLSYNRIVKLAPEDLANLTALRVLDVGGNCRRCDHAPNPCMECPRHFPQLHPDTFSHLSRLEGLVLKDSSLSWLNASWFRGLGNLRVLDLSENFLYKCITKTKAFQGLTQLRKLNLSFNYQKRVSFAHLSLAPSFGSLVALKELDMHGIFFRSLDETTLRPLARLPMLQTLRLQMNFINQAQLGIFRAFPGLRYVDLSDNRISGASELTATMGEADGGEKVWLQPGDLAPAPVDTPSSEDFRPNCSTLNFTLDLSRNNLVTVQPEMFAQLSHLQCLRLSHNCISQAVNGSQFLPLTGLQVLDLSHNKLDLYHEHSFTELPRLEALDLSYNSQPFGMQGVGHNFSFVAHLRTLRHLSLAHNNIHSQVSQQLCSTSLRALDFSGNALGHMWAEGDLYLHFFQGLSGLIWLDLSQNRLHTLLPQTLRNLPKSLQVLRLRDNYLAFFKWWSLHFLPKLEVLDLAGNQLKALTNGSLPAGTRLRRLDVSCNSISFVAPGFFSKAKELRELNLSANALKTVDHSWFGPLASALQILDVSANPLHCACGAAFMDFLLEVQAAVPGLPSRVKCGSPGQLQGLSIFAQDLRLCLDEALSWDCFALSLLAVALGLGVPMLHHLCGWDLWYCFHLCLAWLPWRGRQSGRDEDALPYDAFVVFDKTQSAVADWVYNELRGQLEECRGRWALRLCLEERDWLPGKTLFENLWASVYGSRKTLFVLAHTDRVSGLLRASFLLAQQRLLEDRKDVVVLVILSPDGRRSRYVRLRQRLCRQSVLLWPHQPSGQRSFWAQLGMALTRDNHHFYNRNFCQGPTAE
NTR1 ag conf = NTR1 (human) agonism, confirmed. shares compounds with NTR1 agonist. NTR1-U2OS beta-arrestin-GFP translocation imaging. activation, % at 20 µM. 480 compounds, 38% hits;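 active = mean activation at 20 µM of at least 40%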;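 also: 0% = DMSO without peptide and 100% = 100 nM NTR1 peptide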
The depositor's hits bear a star; . = no result shown.

SMILES | NTR1 agonist | TLR4 MyD88 comp | NOD2 RIPK2 PPI | MC4R ag barr | MC4R antagonist | TLR9-MyD88 block | NTR1 ag conf
Fc1ccccc1Cc1noc(CN2CCCC(CN3CCOCC3)C2)n1 (stereo not drawn) | 0 | -3 | -11 | 1 | 17 | -6 | .
CC(C)(C)c1ccc(OCCOc2ccc(C(C)(C)C)cc2NC=O)c(NC=O)c1 | 43* | . | 3 | 2 | 23 | -13 | 23
COc1ccc(Cn2c(C3CCCCC3)nc3c(c(=O)c4ccccc4n3C)c2=O)cc1 | 43* | . | . | . | . | . | 34
Cc1cccc(OCC(=O)N/N=C/c2cn[nH]c2-c2ccc(Cl)c(Cl)c2)c1 | 15 | 3 | -5 | 4 | 15 | -3 | .
CCN1C(=O)/C(=C/N(C(C)=O)c2ccccc2)N(c2ccccc2)C1=S | 42* | 10 | 3 | -2 | 13 | -1 | 61*
COc1ccc(O)c(-c2cc(-c3cccc(Br)c3)n[nH]2)c1 | 55* | 4 | 4 | 6 | 11 | 2 | 16
CCOC(=O)c1cnn(-c2nc(-c3ccc(C)cc3)cs2)c1C(F)(F)F | . | -8 | 1 | 0 | 13 | -6 | .
CCCn1c(COc2ccc(C(=O)O)cc2)nc2ccccc21 | 0 | . | 6 | -2 | -4 | 6 | .
O=C(CSc1ccc(-c2ccc(F)cc2)nn1)NCc1ccco1 | -2 | -11 | -18 | -2 | 4 | -9 | .
Oc1ccc(/C=N/Nc2nc(N3CCCCCC3)nc(N3CCCCCC3)n2)c(O)c1 | 44* | -5 | 3 | 2 | 16 | -5 | 39
COc1ccc(-c2ccc(-c3noc(-c4ccco4)n3)c(OC)n2)cc1 | 8 | -2 | 2 | 8 | 3 | -12 | .
O=S(=O)(NCC(Nc1ccccc1)c1ccccc1)c1ccc(Cl)cc1 (stereo not drawn) | 44* | 1 | 7 | 4 | 14 | -16 | 7
COCCNC(=O)c1cc2c(c(-c3cccc(-c4cc5ccccc5o4)c3)n1)[C@@H](CCO)N(S(=O)C(C)(C)C)C2 (stereo partly drawn) | . | . | 9 | . | . | . | .
O=C(COc1ccccc1)NCC(=O)N/N=C/c1ccc(O)cc1O | 42* | . | -2 | 0 | 7 | -6 | 40
O=C(/C=C/c1cccnc1)c1ccc(F)c(F)c1 | 61* | . | 1 | 0 | 12 | -6 | 69*
O=C(/C=C/c1cccc(OCc2ccccc2)c1)c1cccnc1 | 54* | 23 | -6 | -1 | 10 | 1 | 2
Cc1ccc(N2C(=O)c3cccc4c([N+](=O)[O-])ccc(c34)C2=O)c2cccnc12 | -4 | . | 13 | -1 | -6 | 8 | .
COc1ccc(C2CC(c3cccs3)=NN2C(=O)CCl)cc1OC (stereo not drawn) | 3 | . | 4 | 4 | 10 | 4 | .
O=C1CC(N(CCc2ccccc2)C(=S)Nc2ccccc2)C(=O)N1c1ccc(Br)cc1 (stereo not drawn) | 60* | 18 | -7 | 0 | 19 | -13 | 23
Cc1ccc(-n2nc3c(c2NC(=O)c2ccccc2)CS(=O)(=O)C3)cc1C | 3 | . | 9 | -2 | 15 | -6 | .
COc1cccc2sc(N(CCN(C)C)C(=O)/C=C/c3cccs3)nc12 | 8 | -3 | -4 | 7 | 7 | 4 | .
COc1cccc(C(=O)NCC(c2ccc3c(c2)OCO3)N2CCN(c3ccc(F)cc3)CC2)c1 (stereo not drawn) | 2 | . | -1 | -1 | 6 | -1 | .
Cn1c2ccccc2c(=O)c2c(=O)n(Cc3ccco3)c(-c3ccc(C(C)(C)C)cc3)nc21 | 40* | . | . | . | . | . | 19
O=S(=O)(c1ccc(C(F)(F)F)cc1)N1CCN(CCc2ccccc2)CC1 | 2 | . | -9 | 0 | 2 | 5 | .
CC(C)(C)SCCNC(=O)Nc1ccccc1 | -1 | -4 | -1 | -2 | 15 | 2 | .
SMILES | NTR1 agonist | TLR4 MyD88 comp | NOD2 RIPK2 PPI | MC4R ag barr | MC4R antagonist | TLR9-MyD88 block | NTR1 ag conf
COc1ccc2sc(-c3ccc(S(C)(=O)=O)cc3)c(C#CCO)c2c1 | 57* | . | 5 | 1 | 11 | 0 | 57*
Cc1ccc(OCC(=O)N/N=C\c2cn(Cc3ccccc3)c3ccccc23)cc1C | 41* | 11 | -13 | 0 | 13 | -9 | 5
CCOc1ccc(-c2[nH]ncc2-c2ccc(Cl)cc2)c(O)c1 | 55* | . | 16 | 6 | 1 | 14 | 6
Cc1cc(=O)[nH]c(SCC(=O)Nc2nc3ccccc3s2)n1 | 0 | -5 | 2 | -2 | 5 | -1 | .
COc1ccc(S(=O)(=O)Nc2ccccc2C(=O)Nc2nc(-c3ccc(F)cc3)cs2)cc1OC | 45* | -1 | -3 | -3 | 10 | -11 | 7
CCN1CCN(CCCNC(=O)c2ccc(/C=C3/Sc4ccccc4N(Cc4ccccc4F)C3=O)cc2)CC1 | 41* | 4 | 18 | 7 | -2 | 10 | 7
CN(C)S(=O)(=O)c1ccc(NC(=O)c2c(F)cccc2Cl)cc1 | 49* | 9 | -2 | -1 | 0 | 8 | -5
O=C(Nc1ccccc1)c1cc(C2CCCCN2S(=O)(=O)c2ccccc2)on1 (stereo not drawn) | . | . | 10 | -1 | 18 | . | .
O=c1c2cc(F)ccc2sn1-c1ccc(F)cc1 | 0 | . | 19 | -2 | 4 | 16 | .
CN(c1ccccc1)c1nc(N)c([N+](=O)[O-])c(Nc2cccc(F)c2)n1 | 44* | . | 5 | 0 | 12 | 1 | 37
COc1ccc(Nc2nc(N)c([N+](=O)[O-])c(NC3CCCCC3)n2)cc1 | 46* | . | 6 | 3 | 18 | 0 | 15
COC(=O)c1ccc2c(=O)n(CCCCCC(=O)N3CCN(c4ccccc4)CC3)c(=O)[nH]c2c1 | 47* | -5 | -4 | 0 | 3 | 5 | 64*
CNS(=O)(=O)c1cccc(C(=O)OCC(=O)c2ccc3[nH]c(=O)[nH]c3c2)c1 | -1 | . | -3 | -1 | 1 | 0 | .
FC(F)(F)c1nc(-c2cccs2)ncc1-c1nnnn1-c1ccc(Cl)cc1 | 57* | 8 | -14 | 1 | 2 | -2 | 20
c1ccc(CN2CCC(Nc3nc(-c4ccccc4)nc4ccccc34)CC2)cc1 | 42* | -13 | 8 | 4 | 5 | -5 | 42*
CCOC(=O)/C(=C\c1cccc(O)c1)c1nc2sc(C)c(C)c2c(=O)[nH]1 | 43* | -3 | 13 | -3 | 17 | 5 | 51*
N=c1c(C(=O)NCc2ccc(F)cc2)cc2c(=O)n3ccccc3nc2n1Cc1ccco1 | 41* | 13 | 3 | -3 | -38 | 4 | 22
Cc1ccc(Sc2c([N+](=O)[O-])c(=O)n(C)c3ccccc23)cc1 | 67* | . | 1 | -3 | 12 | -13 | 73*
CC(C)(C)[C@@H]1COC(=O)[C@H](Cc2ccc(F)cc2)C/C=C\C[C@@H](CC(=O)NCCO)C(=O)N1 | -4 | . | -12 | -1 | 8 | -19 | .
CCN(C(=O)c1ccc2c(Cl)c3c(nc2c1)CCC3)c1ccc(C)c(C)c1 | 45* | -1 | -1 | 3 | 1 | -3 | 4
